Screening results from PubChem.
A selection: hits, their analogues and other compounds. The true share with any hit is near 0.91%.
zVAD death inh: inhibitors of zVAD-triggered necroptosis, primary screen, L929 cells | L929 zVAD necroptosis rescue, ATP luminescence, 24 h; with zVAD 60 µM | viability rescue, % at 10 µM | 220,000 compounds, 0.38% hits | AID 1377, 2008;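 active means activation, scaled between plate controls, above about 75%, limit read from the data; inactive means activation under that limit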;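 further: 0% = zVAD with DMSO and 100% = DMSO alone without zVAD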
Arbovirus anti: antivirals against arbovirus infection, primary screen, cell-based, full library, 10K replicate subset; arbovirus infection cell-based antiviral screen; inhibition, % at 10 µM; 200,000 compounds, 0.37% hits; in the data active means inhibition above about 30%
Lipid droplet: inhibitors of hepatocyte lipid droplet formation, primary screen, imaging, high-throughput imaging, BODIPY stain; AML12 mouse hepatocytes, oleate lipid droplets; inhibition, % at 6.5 µM; 240,000 compounds, 0.4% hits; AID 1656, 2009;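 active means lipid droplet intensity inhibited by at least 50%, with more than 500 cells counted; inconclusive means wells with under 300 cells, treated as cytotoxic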
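System: AML12 hepatocytes (mouse). Probe or stimulus: oleic acid at 100 µM to induce lipid droplet formation. Times: overnight treatment with compound plus oleate. Detection: Image-based BODIPY and DAPI two-channel analysis. Evaluation: percent inhibition of filter-corrected integrated lipid droplet intensity per well.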
TNF necrop inh: inhibitors of TNF-alpha triggered necroptosis, primary screen, cell-based, Jurkat FADD-/-, single concentration; Jurkat FADD-/- TNF necroptosis rescue, ATP luminescence, 24 h; 0 = TNF only, 100 = no-TNF cells; activation (protection from cell death), % at 10 µM; 220,000 compounds, 0.068% hits; AID 463075, 2010;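 active means activation, meaning protection from cell death, of at least 50% relative to plate controls; inactive means activation below 50%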;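 further: necroptosis triggered by 40 ng/mL TNF-alpha added together with compound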
Pf gametocyte: late stage P. falciparum gametocyte viability inhibitors, primary screen, ATP luminescence, HTS. 150,000 compounds, 0.065% hits. P. falciparum stage V gametocytes, 24 h. AID 743093, 2013. inhibition, % at 10.9 µM;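 active means inhibition above the mean plus 3 SD of compounds within the control limits, set per campaign, cut at about 38% in these data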;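 further: 0% = DMSO wells and 100% = medium only without gametocytes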
Hep lipid conf: hepatocyte lipid droplet accumulation inhibitors, confirmation, imaging, AML12 mouse hepatocytes, single concentration, high-content | inhibition, % at 5.2 µM | BODIPY lipid droplet imaging; droplets induced with 100 µM oleic acid | shares compounds with Lipid droplet | AID 463183, 2010 | 870 compounds, 65% hits;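 active means inhibition of lipid droplet metric at least 50%, with more than 300 cells in each of four replicates; inconclusive means wells under 300 cells, flagged as toxic or low count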;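 further: plate controls were DMSO with oleic acid for no effect and 5 µM Triacsin-C for full effect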
AML12 tox img: AML12 hepatocyte cytotoxicity, counter-screen for hepatic lipid droplet formation project, imaging, DAPI nuclear morphology imaging | 870 compounds, 3% hits | shares compounds with Lipid droplet | AML12 mouse hepatocytes; hits give high values; cells fed 100 µM oleate overnight | z-score at 5 µM | AID 463200, 2010; in the data active means z-score above about 6.3;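 further: compound exposure lasted overnight at 37 °C before fixation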
AML12 tox conf: AML12 hepatocyte cytotoxicity, confirmation, cytotoxicity control for hepatic lipid droplet formation project, cell-based, single concentration; cytotoxicity, % at 50 µM; AML12 mouse hepatocyte viability, ATP luminescence; cells loaded with 100 µM oleic acid; 530 tested, under 10 active; shares compounds with Lipid droplet;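 active means cytotoxicity above 50% in each of four replicates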;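 further: compound exposure lasted overnight at 37 °C before the ATP read; 0% = DMSO-treated cells and 100% = wells with no cells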
An asterisk follows results filed as active; ? = inconclusive; nt = no result given.

SMILES	zVAD death inh	Arbovirus anti	Lipid droplet	TNF necrop inh	Pf gametocyte	Hep lipid conf	AML12 tox img	AML12 tox conf
CCn1cc(C(=O)NCCCN(CC(C)C)CC(C)C)c(=O)c2cc(S(=O)(=O)N(C)C3CCCCC3)ccc21	nt	nt	69*	nt	nt	24	-0.027	nt
Cc1cccc(C(=O)NCCC(=O)Nc2ccc(C#N)cc2)c1	nt	nt	-13	nt	nt	nt	nt	nt
COc1ccccc1CNS(=O)(=O)c1ccc2c(c1)CC(C)N2C(=O)C1CCC1 (configuration not stated)	nt	nt	64*	nt	nt	99*	0.084	21
CCCOc1ccc(CNC(=O)c2ccc3nc(N4CCOCC4)sc3c2)cc1	nt	nt	54*	nt	nt	99*	-0.65	12
C/C(=N\NC(=O)Cc1c(C)[nH][nH]c1=O)c1ccc2ccccc2c1	0	-2	-23	-1	7	nt	nt	nt
O=C(CCNC(=O)C1CCN(S(=O)(=O)c2ccc(F)cc2)CC1)NCc1cccc(Cl)c1	nt	nt	22	nt	nt	nt	nt	nt
Cc1c(CCOC(=O)c2cc([N+](=O)[O-])cc([N+](=O)[O-])c2)sc[n+]1CCCCS(=O)(=O)[O-]	1	10	-1	1	15	nt	nt	nt
CCOc1ccc(C(C)NC(=O)Cc2ccccc2F)cc1OCC (configuration not stated)	2	0	50*	0	-18	93*	0.4	10
COc1ccc2c(c1)c(CC(=O)Nc1ccc(C(C)=O)cc1)c(C)n2C(=O)c1ccc(Cl)cc1	1	18	73*	5	-12	77*	-0.59	5
COC(=O)c1ccc2c(c1)NC(=O)C(N(CC(C)C)CC(C)C)S2 (configuration not stated)	-1	nt	84*	3	-4	15	-0.35	nt
O=[N+]([O-])c1ccccc1N/N=C\c1ccccc1F	0	nt	49	0	-18	nt	nt	nt
CSc1c(CC(=O)Nc2ccccc2C(F)(F)F)n(Cc2ccccc2)c2ccccc12	1	-8	69*	4	-2	104*	0.47	nt
CC(=O)Nc1ccc(N(C(=O)Cc2cccs2)C(C(=O)NC2CCCC2)c2ccncc2)cc1 (configuration not stated)	nt	nt	-2	nt	nt	nt	nt	nt
CCOc1ccc(CCNC(=O)C2CC(C)=CCC2C(=O)O)cc1OCC (configuration not stated)	nt	nt	-1	nt	nt	nt	nt	nt
CC(C)C[C@H]1C(=O)N2CCC[C@H]2[C@]2(O)O[C@](NC(=O)[C@@H]3C=C4c5cccc6[nH]c(Br)c(c56)CC4N(C)C3)(C(C)C)C(=O)N12 (some centres not stated)	2	-10	54*	-1	nt	39	-1.6	2
CCN1C(=O)c2ccccc2Sc2ccc(C(=O)NCCC(C)C)cc21	nt	nt	95*	nt	nt	98*	0.8	nt
CCCOC(=O)c1ccc(NC(=O)CCOc2ccccc2)cc1	0	1	52*	-1	-4	104*	-0.16	14
Cc1cc(C)cc(OCC(=O)Nc2cnn(CCCC(=O)O)c2)c1	nt	nt	7	nt	nt	nt	nt	nt
Oc1[nH]c2ccccc2c1N=Nc1nc(Nc2ccccc2)nc(N2CCOCC2)n1	-1	nt	60*	-14	18	84	20*	nt
COc1ccc(C(=O)/C=C/Nc2ccc(S(=O)(=O)Nc3cc(OC)nc(OC)n3)cc2)c(OC)c1	nt	nt	-2	nt	nt	nt	nt	nt
CCOc1ccc(CCNC(=O)C2CC(=O)N(Cc3ccc(OC)cc3)C2)cc1OCC (configuration not stated)	nt	nt	57*	nt	nt	93*	-0.16	16
O=[N+]([O-])c1cc(Cl)ccc1NCCNc1ncc(C(F)(F)F)cc1Cl	1	10	52*	-1	-6	44	0.6	nt
CCOc1ccc(C(=O)OCC(=O)Nc2nc(OC)cc(OC)n2)cc1OCC	0	-8	64*	2	22	102*	-0.56	15
O=c1[nH]c(=O)n(Cc2ccccc2)c2nc(-c3ccc(Oc4ccc(F)cc4)c([N+](=O)[O-])c3)n(CCO)c12	0	-33	64*	0	-3	71*	1.1	1
c1ccc(-c2csc(NNC3=NCCCCC3)n2)cc1	-2	-11	63*	-9	2	115*	-0.27	31
SMILES	zVAD death inh	Arbovirus anti	Lipid droplet	TNF necrop inh	Pf gametocyte	Hep lipid conf	AML12 tox img	AML12 tox conf
COc1ccc2c(c1)c(CC(=O)Nc1nnc(C3CC3)s1)c(C)n2C(=O)c1ccc(Cl)cc1	-1	nt	3	-6	-36	nt	nt	nt
CCC(C)C(=O)N1c2ccccc2C(=C2SC(C(=O)OC)=C(C(=O)OC)S2)C(=S)C1(C)C (configuration not stated)	0	-1	67*	-14	nt	112*	0.24	6
O=C(NCc1ccccc1)C(c1ccccc1F)N(C(=O)c1csnn1)C1CCCC1 (configuration not stated)	nt	nt	71*	nt	nt	92*	-0.75	12
CCc1nnc(SCC(=O)Nc2ccc(N3CCN(S(C)(=O)=O)CC3)cc2)o1	nt	nt	10	nt	nt	nt	nt	nt
Cc1cccc(NC(=O)CSc2nc3ccccc3nc2N2CCCC2)c1	nt	nt	63*	nt	nt	102*	0.58	9
COc1ccc(C(=O)C2CCCN(Cc3c(C)[nH]c4ccccc34)C2)c(OC)c1 (configuration not stated)	66	2	-19	0	nt	nt	nt	nt
COc1cccc(NC(=O)Nc2ccncc2)c1	0	6	-15	0	9	nt	nt	nt
CCn1cc(CCCC(=O)NCc2ccccc2OC)c2ccccc21	nt	nt	88*	nt	nt	100*	-0.56	15
COc1ccc(/C=C/C(=O)NCC2COc3ccccc3O2)c(OC)c1 (configuration not stated)	6	-6	65*	3	-7	84*	0.48	13
CCOc1ccc(CCNC(=O)C2CCN(S(=O)(=O)N3CC(C)CC(C)C3)CC2)cc1OCC (configuration not stated)	nt	nt	82*	nt	nt	5	-0.36	nt
O=C(Nc1cc(-c2ccccc2)[nH]n1)c1ccccc1F	71	nt	12	-7	-3	nt	nt	nt
C=C(C)C1CC=C(C)/C(=N/Nc2ccccc2[N+](=O)[O-])C1 (configuration not stated)	1	7	78*	5	-14	115*	-0.4	3
O=C(NCCc1nc2ccccc2[nH]1)c1ccc(Br)o1	nt	nt	51*	nt	nt	62*	-0.12	6
CSc1ccc(C2N=C(c3ccccc3)NO2)cc1 (configuration not stated)	nt	nt	14	nt	nt	nt	nt	nt
CCOc1ccc(CNCCN2CCCC2)cc1	nt	nt	5	nt	nt	nt	nt	nt
CCOc1ccc(NC(=S)Nc2ccc3nsnc3c2)cc1	1	-25	4	0	13	nt	nt	nt
CCOc1ccc(C(C)NC(=O)Cc2ccccc2)cc1OCC (configuration not stated)	0	2	53*	0	16	73*	-1.4	-1
CCOc1ccc(CCNC(=O)CN2CCN(Cc3ccc(F)cc3)C2=O)cc1OCC	0	6	69*	2	1	104*	-0.21	13
NC(=O)N/N=C/c1ccc(-c2ccc([N+](=O)[O-])cc2)o1	2	nt	55*	-1	6	-4	0.24	nt
O=C1C(=O)N(CCCO)C(c2ccc(Br)cc2)/C1=C(\O)c1ccc(Br)cc1 (configuration not stated)	nt	nt	-1	nt	2	nt	nt	nt
COc1ccc(C(C)=O)cc1COC(=O)c1cnc(Cl)c(Cl)c1	1	5	2	-9	-1	nt	nt	nt
